From ChEMBL document CHEMBL3085764, “Azole-carbodithioate hybrids as vaginal anti-Candida contraceptive agents: design, synthesis and docking studies” (Eur J Med Chem, 2013)
Converted amounts (≈) assume the structure as drawn.

What was measured:
Sporothrix schenckii = test: Antifungal activity against Sporothrix schenckii after 48 hrs by broth microdilution technique; type: functional, organism-based
Method in brief: (§1)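 MIC by broth microdilution following NCCLS guidelines, in RPMI 1640 buffered with MOPS. Starting inoculum 1-5 × 10^3 CFU/mL. Plates incubated at 35 °C. MIC and IC50 read spectrophotometrically at 492 nm after 48 h.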

Trichomonas vaginalis = test: Trichomonacidal activity against Trichomonas vaginalis after 48 hrs by trypan blue exclusion assay; type: functional; conditions: read-out: MEC
Method in brief: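 T. vaginalis in log phase, grown in TYM with 10% FCS, vitamin mixture and penicillin/streptomycin at 37 °C. DMSO stocks ([…]) serially diluted in TYM down to 0.1 µg/mL; DMSO/TYM vehicle controls. 5 × 10^4 trophozoites added and incubated anaerobically at 37 °C. Viability checked by trypan blue from 3 to 48 h. MIC = lowest concentration killing all cells by 48 h. Three repeats.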

[1] = Spermicidal activity in human semen assessed as sperm immobilization at 0.1 % w/v up to 30 seconds by phase contrast microscopy; type: functional
[2] = Spermicidal activity in human semen assessed as sperm immobilization at 1.0 % w/v up to 30 seconds by phase contrast microscopy; type: functional
Candida albicans [3] = test: Antifungal activity against Candida albicans clinical isolate after 48 hrs by broth microdilution technique; type: functional, organism-based; method in brief: as §1
Candida albicans [4] = test: Antifungal activity against Candida albicans ATCC 10231 after 48 hrs by broth microdilution technique; type: functional, organism-based; conditions: ATCC 10231, 48 h; method in brief: as §1
Candida albicans [5] = test: Antifungal activity against Candida albicans clinical isolate CDRI after 48 hrs by broth microdilution technique; type: functional, organism-based; method in brief: as §1
Candida albicans [6] = test: Antifungal activity against Candida albicans MTCC 183 after 48 hrs by broth microdilution technique; type: functional, organism-based; conditions: MTCC 183, 48 h; method in brief: as §1
Candida parapsilosis = test: Antifungal activity against Candida parapsilosis ATCC 22019 after 48 hrs by broth microdilution technique; type: functional, organism-based; conditions: Lodderomyces parapsilosis, ATCC 22019, 48 h; method in brief: as §1
Candida albicans [7] = test: Antifungal activity against Candida albicans after 48 hrs by broth microdilution technique; type: functional, organism-based; method in brief: as §1
Klebsiella pneumoniae = test: Antibacterial activity against Klebsiella pneumoniae after 48 hrs by broth microdilution technique; type: functional
Method in brief: (§2)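 Broth microdilution following NCCLS guidelines in Mueller Hinton broth. Inoculum held at 1-5 × 10^3 cfu/mL. Plates incubated at 35 °C in a moist, dark chamber for 48 h. MIC and IC50 read spectrophotometrically at 492 nm.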

Staphylococcus aureus = test: Antibacterial activity against Staphylococcus aureus ATCC 25923 after 48 hrs by broth microdilution technique; type: functional; conditions: ATCC 25923, 48 h; method in brief: as §2
Pseudomonas aeruginosa = test: Antibacterial activity against Pseudomonas aeruginosa ATCC BAA-427 after 48 hrs by broth microdilution technique; type: functional; conditions: ATCC BAA-427, 48 h; method in brief: as §2
Escherichia coli = test: Antibacterial activity against Escherichia coli ATCC 9637 after 48 hrs by broth microdilution technique; type: functional; conditions: ATCC 9637, 48 h; method in brief: as §2
Cryptococcus neoformans = test: Antifungal activity against Cryptococcus neoformans after 48 hrs by broth microdilution technique; type: functional, organism-based; method in brief: as §1
Aspergillus fumigatus = test: Antifungal activity against Aspergillus fumigatus after 48 hrs by broth microdilution technique; type: functional, organism-based; method in brief: as §1
[8] = tested on: Trichophyton mentagrophytes; test: Antifungal activity against Trichophyton mentagrophytes after 48 hrs by broth microdilution technique; type: functional, organism-based; method in brief: as §1

Row | Structure (SMILES) | IC50 (Sporothrix schenckii) [µg/mL] | IC50 (Candida albicans [3]) [µg/mL] | IC50 (Candida albicans [4]) [µg/mL] | IC50 (Candida albicans [5]) [µg/mL] | IC50 (Candida albicans [6]) [µg/mL] | IC50 (Candida parapsilosis) [µg/mL] | IC50 (Candida albicans [7]) [µg/mL] | MIC (Klebsiella pneumoniae) [µg/mL] | MIC (Staphylococcus aureus) [µg/mL] | MIC (Pseudomonas aeruginosa) [µg/mL] | MIC (Escherichia coli) [µg/mL] | IC50 (Cryptococcus neoformans) [µg/mL] | IC50 (Aspergillus fumigatus) [µg/mL] | IC50 [8] [µg/mL] | minimal effective concentration (Trichomonas vaginalis) [µg/mL] | Activity [1] [%] | Activity [2] [%]
1 | CCCCCCCCCCCCCCCCSC(=S)n1ccnc1 | > 50 | > 50 | > 50 | > 50 | > 50 | > 50 | > 50 | ≥ 50 | ≥ 50 | ≥ 50 | ≥ 50 | > 50 | > 50 | 18.4 (≈ 50 µM) | > 200 | 0 | 100
2 | O=C1c2ccccc2C(=O)N1CCSC(=S)n1ccnc1 | 4.17 (≈ 13.1 µM) | 16 (≈ 50.5 µM) | 19.5 (≈ 61.5 µM) | 30.9 (≈ 97.5 µM) | 11.1 (≈ 34.9 µM) | > 50 | 5.45 (≈ 17.2 µM) | ≥ 50 | ≥ 50 | ≥ 50 | ≥ 50 | 28.6 (≈ 90.1 µM) | > 50 | 6.15 (≈ 19.4 µM) | > 200 | 0 | 100
3 | CSC(=S)n1ccnc1C | 4.41 (≈ 25.6 µM) | 25.9 (≈ 151 µM) | 36.8 (≈ 214 µM) | > 50 | 37.3 (≈ 216 µM) | > 50 | 7.24 (≈ 42 µM) | ≥ 50 | ≥ 50 | ≥ 50 | ≥ 50 | 9.1 (≈ 52.8 µM) | > 50 | 11.7 (≈ 67.8 µM) | > 200 | 0 | 100
4 | Cc1nccn1C(=S)SCCCC#N | > 50 | > 50 | > 50 | 47.7 (≈ 212 µM) | 41 (≈ 182 µM) | > 50 | 36 (≈ 160 µM) | ≥ 50 | ≥ 50 | ≥ 50 | ≥ 50 | > 50 | > 50 | 24.9 (≈ 111 µM) | > 200 | 0 | 95

The next lines start with results.

Row | IC50 (Sporothrix schenckii) [µg/mL] | IC50 (Candida albicans [3]) [µg/mL] | IC50 (Candida albicans [4]) [µg/mL] | IC50 (Candida albicans [5]) [µg/mL] | IC50 (Candida albicans [6]) [µg/mL] | IC50 (Candida parapsilosis) [µg/mL] | IC50 (Candida albicans [7]) [µg/mL] | MIC (Klebsiella pneumoniae) [µg/mL] | MIC (Staphylococcus aureus) [µg/mL] | MIC (Pseudomonas aeruginosa) [µg/mL] | MIC (Escherichia coli) [µg/mL] | IC50 (Cryptococcus neoformans) [µg/mL] | IC50 (Aspergillus fumigatus) [µg/mL] | IC50 [8] [µg/mL] | Structure (SMILES) | minimal effective concentration (Trichomonas vaginalis) [µg/mL] | Activity [1] [%] | Activity [2] [%]
5 | > 50 | > 50 | > 50 | > 50 | > 50 | > 50 | 5.75 (≈ 36.3 µM) | ≥ 50 | ≥ 50 | ≥ 50 | ≥ 50 | > 50 | > 50 | > 50 | CSC(=S)n1ccnc1 | > 200 | 0 | 100
6 | > 50 | 10.8 (≈ 51 µM) | > 50 | 43.5 (≈ 206 µM) | > 50 | 5.27 (≈ 24.9 µM) | > 50 | ≥ 50 | ≥ 50 | ≥ 50 | ≥ 50 | > 50 | > 50 |  | N#CCCCSC(=S)n1ccnc1 | > 200 | 92 | 100
7 | 4.96 (≈ 26.9 µM) | 1.8 (≈ 9.77 µM) | 7.26 (≈ 39.4 µM) | 3.94 (≈ 21.4 µM) | 6.79 (≈ 36.8 µM) | 2.09 (≈ 11.3 µM) | > 50 | ≥ 50 | ≥ 50 | ≥ 50 | ≥ 50 | 5.75 (≈ 31.2 µM) | > 50 | 4.43 (≈ 24 µM) | C=CCSC(=S)n1ccnc1 | > 200 | 0 | 100
8 |  | 1.06 (≈ 4.13 µM) | 7.68 (≈ 29.9 µM) | 31.4 (≈ 122 µM) | 4.61 (≈ 18 µM) | > 50 | 5.72 (≈ 22.3 µM) | ≥ 50 | ≥ 50 | ≥ 50 | ≥ 50 | > 50 | 6.21 (≈ 24.2 µM) | 1.48 (≈ 5.77 µM) | CCCCCCCCSC(=S)n1ccnc1 | > 200 | 80 | 100
